According to ChEMBL document CHEMBL3779810, “Potent, Selective, and Orally Bioavailable Inhibitors of VPS34 Provide Chemical Tools to Modulate Autophagy in Vivo” (ACS Med Chem Lett, 2016):
pIC50: −log10 of the molar value. Calls of active or inactive are those of the source. The rule behind the calls is not given here.

How the values were obtained:
[1] = molecular target: T1, Phosphatidylinositol 4,5-bisphosphate 3-kinase catalytic subunit delta isoform (Homo sapiens, UniProt O00329); test: Inhibition of PI3Kdelta (unknown origin)
T1 sequence (O00329 whole entry): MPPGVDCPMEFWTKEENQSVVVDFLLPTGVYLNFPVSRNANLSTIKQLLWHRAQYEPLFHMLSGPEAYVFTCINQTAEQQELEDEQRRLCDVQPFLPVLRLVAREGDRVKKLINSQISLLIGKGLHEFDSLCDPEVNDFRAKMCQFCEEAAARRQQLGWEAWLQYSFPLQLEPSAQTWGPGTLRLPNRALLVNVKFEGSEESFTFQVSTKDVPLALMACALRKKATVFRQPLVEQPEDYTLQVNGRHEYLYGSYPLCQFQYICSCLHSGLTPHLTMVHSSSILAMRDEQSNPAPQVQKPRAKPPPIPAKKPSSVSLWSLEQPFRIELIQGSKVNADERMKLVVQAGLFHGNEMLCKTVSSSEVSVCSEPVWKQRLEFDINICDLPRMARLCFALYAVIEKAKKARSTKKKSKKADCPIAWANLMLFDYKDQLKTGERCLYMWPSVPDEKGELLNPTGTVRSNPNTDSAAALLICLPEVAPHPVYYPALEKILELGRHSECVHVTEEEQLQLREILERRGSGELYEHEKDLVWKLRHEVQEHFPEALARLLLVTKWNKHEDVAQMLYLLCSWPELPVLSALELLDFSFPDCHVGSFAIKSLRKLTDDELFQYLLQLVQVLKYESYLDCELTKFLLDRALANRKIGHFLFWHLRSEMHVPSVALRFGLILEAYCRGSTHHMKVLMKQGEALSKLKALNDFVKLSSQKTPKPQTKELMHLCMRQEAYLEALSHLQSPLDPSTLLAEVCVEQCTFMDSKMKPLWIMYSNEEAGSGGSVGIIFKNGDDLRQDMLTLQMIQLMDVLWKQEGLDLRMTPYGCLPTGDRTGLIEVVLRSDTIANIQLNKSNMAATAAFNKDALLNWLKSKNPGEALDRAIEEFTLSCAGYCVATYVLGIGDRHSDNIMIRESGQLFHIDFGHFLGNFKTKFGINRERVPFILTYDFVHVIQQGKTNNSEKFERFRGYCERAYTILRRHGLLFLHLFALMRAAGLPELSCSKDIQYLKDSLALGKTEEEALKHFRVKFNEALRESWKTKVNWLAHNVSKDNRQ

[2] = molecular target: Phosphatidylinositol 4,5-bisphosphate 3-kinase catalytic subunit gamma isoform (Homo sapiens, UniProt P48736); test: Inhibition of PI3Kgamma (unknown origin)
[3] = Intrinsic clearance in mouse liver microsomes by LC-MS/MS analysis; assay type: ADME; conditions: read-out: CLH
[4] = molecular target: T2, Phosphatidylinositol 3-kinase catalytic subunit type 3 (Homo sapiens, UniProt Q8NEB9); test: Inhibition of VPS34 in human U2OS cells incubated for 2 hrs by GFP-FYVE reporter gene assay; assay type: cell-based
[5] = molecular target: Phosphatidylinositol 4,5-bisphosphate 3-kinase catalytic subunit beta isoform (Homo sapiens, UniProt P42338); test: Inhibition of PI3Kbeta (unknown origin)
[6] = molecular target: Phosphatidylinositol 4,5-bisphosphate 3-kinase catalytic subunit alpha isoform (Homo sapiens, UniProt P42336); test: Inhibition of PI3Kalpha (unknown origin)
[7] = molecular target: T2, Phosphatidylinositol 3-kinase catalytic subunit type 3; test: Inhibition of VPS34 in human DLD1 cells assessed as prevention of NCOA4 protein degradation at 1 to 10 uM incubated for 24 hrs by Western blot analysis; assay type: cell-based; conditions: DLD-1
[8] = molecular target: T2, Phosphatidylinositol 3-kinase catalytic subunit type 3; test: Inhibition of VPS34 in human DLD1 cells assessed as prevention of p62 degradation at 1 to 10 uM incubated for 24 hrs by Western blot analysis; assay type: cell-based; conditions: DLD-1
[9] = molecular target: T2, Phosphatidylinositol 3-kinase catalytic subunit type 3; test: Inhibition of VPS34 in human DLD1 cells assessed as prevention of NBR1 protein degradation at 1 to 10 uM incubated for 24 hrs by Western blot analysis; assay type: cell-based; conditions: DLD-1
[10] = molecular target: T2, Phosphatidylinositol 3-kinase catalytic subunit type 3; test: Inhibition of VPS34 in human DLD1 cells assessed as prevention of FTH1 protein degradation at 1 to 10 uM incubated for 24 hrs by Western blot analysis; assay type: cell-based; conditions: DLD-1
[11] = molecular target: T2, Phosphatidylinositol 3-kinase catalytic subunit type 3; test: Inhibition of VPS34 in human DLD1 cells assessed as prevention of NDP52 protein degradation at 1 to 10 uM incubated for 24 hrs by Western blot analysis; assay type: cell-based; conditions: DLD-1
[12] = molecular target: T2, Phosphatidylinositol 3-kinase catalytic subunit type 3; test: Inhibition of recombinant human VPS34 using L-alpha-phosphatidylinositol as substrate incubated for 10 mins by luminescence based ATP detection assay
Summary of the method: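 VPS34 biochemical IC50 was measured with a luminescence-based ATP detection read-out.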

[13] = molecular target: Phosphatidylinositol 4-kinase beta (Homo sapiens, UniProt Q9UBF8); test: Inhibition of PI4Kbeta (unknown origin)
[14] = Systemic clearance in C57BL/6 mouse at 10 mg/kg, po; assay type: ADME, organism-based; conditions: in vivo
Summary of the method: (§1)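 Pharmacokinetics in C57BL/6 mice after a single dose, either intravenous at 2 mg/kg or oral at 10 mg/kg. Mean parameters reported: AUCinf, CL, Vdss, t1/2, Tmax, Cmax and F. Clearance was also expressed as a percentage of hepatic blood flow.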

[15] = Volume of distribution at steady state in C57BL/6 mouse at 2 mg/kg, iv; assay type: ADME, organism-based; conditions: in vivo, read-out: Vdss; summary of the method: as §1
[16] = Tmax in C57BL/6 mouse at 10 mg/kg, po; assay type: ADME, organism-based; conditions: in vivo; summary of the method: as §1
[17] = test system: Mus musculus; test: Inhibition of autophagy in athymic nude mouse xenografted with human RKO cells assessed as accumulation of LC3-2 protein at 50 mg/kg, po bid for 7 days by SDS-PAGE analysis; assay type: functional, organism-based; conditions: TDE = time-dependent effect
Summary of the method: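 Nude mice bearing RKO colon cancer tumors were dosed orally at 50 mg/kg twice daily (BID) for 7 days. LC3-II in tumor samples was followed over time by immunoblot, one lane per individual mouse.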

[18] = organism: Homo sapiens; test: Selectivity ratio of IC50 for PI3Kdelta (unknown origin) to recombinant human VPS34
[19] = AUC (0 to infinity) in C57BL/6 mouse at 10 mg/kg, po; assay type: ADME, organism-based; design: dose 10 mg/kg, route oral, time infinity; conditions: in vivo; summary of the method: as §1
[20] = Oral bioavailability in C57BL/6 mouse at 10 mg/kg; assay type: ADME, organism-based; conditions: in vivo; summary of the method: as §1
[21] = molecular target: T2, Phosphatidylinositol 3-kinase catalytic subunit type 3; test: Inhibition of VPS34 in human DLD1 cells assessed as increase in LC3-1 protein expression at 1 to 10 uM incubated for 24 hrs by Western blot analysis; assay type: cell-based; conditions: DLD-1
[22] = organism: Homo sapiens; test: Selectivity ratio of IC50 for PI3Kbeta (unknown origin) to recombinant human VPS34
[23] = Cmax in C57BL/6 mouse at 10 mg/kg, po; assay type: ADME, organism-based; design: dose 10 mg/kg, route oral; conditions: in vivo; summary of the method: as §1
[24] = molecular target: T2, Phosphatidylinositol 3-kinase catalytic subunit type 3; test: Inhibition of VPS34 in human DLD1 cells assessed as increase in LC3-2 protein expression at 1 to 10 uM incubated for 24 hrs by Western blot analysis; assay type: cell-based; conditions: DLD-1
[25] = Half life in C57BL/6 mouse at 2 mg/kg, iv; assay type: ADME, organism-based; conditions: in vivo; summary of the method: as §1
[26] = test system: RKO; test: Antitumor activity against human RKO cells xenografted in athymic nude mouse assessed as reduction in tumor volume at 50 mg/kg, po bid for 7 days; assay type: functional, organism-based
[27] = organism: Homo sapiens; test: Selectivity ratio of IC50 for PI3Kalpha (unknown origin) to recombinant human VPS34
[28] = test system: Mus musculus; test: Systemic clearance in C57BL/6 mouse at 10 mg/kg, po relative to hepatic blood flow; assay type: ADME, organism-based, Liver; conditions: in vivo; summary of the method: as §1
[29] = organism: Homo sapiens; test: Selectivity ratio of IC50 for PI3Kgamma (unknown origin) to recombinant human VPS34
[30] = Clearance in C57BL/6 mouse at 2 mg/kg, iv; assay type: ADME, organism-based; conditions: in vivo; summary of the method: as §1
[31] = organism: Homo sapiens; test: Selectivity ratio of IC50 for TAK1 (unknown origin) to recombinant human VPS34
[32] = AUC (0 to infinity) in C57BL/6 mouse at 2 mg/kg, iv; assay type: ADME, organism-based; design: dose 2 mg/kg, route intravenous, time infinity; conditions: in vivo; summary of the method: as §1

T2 sequence (Q8NEB9 whole entry, canonical isoform): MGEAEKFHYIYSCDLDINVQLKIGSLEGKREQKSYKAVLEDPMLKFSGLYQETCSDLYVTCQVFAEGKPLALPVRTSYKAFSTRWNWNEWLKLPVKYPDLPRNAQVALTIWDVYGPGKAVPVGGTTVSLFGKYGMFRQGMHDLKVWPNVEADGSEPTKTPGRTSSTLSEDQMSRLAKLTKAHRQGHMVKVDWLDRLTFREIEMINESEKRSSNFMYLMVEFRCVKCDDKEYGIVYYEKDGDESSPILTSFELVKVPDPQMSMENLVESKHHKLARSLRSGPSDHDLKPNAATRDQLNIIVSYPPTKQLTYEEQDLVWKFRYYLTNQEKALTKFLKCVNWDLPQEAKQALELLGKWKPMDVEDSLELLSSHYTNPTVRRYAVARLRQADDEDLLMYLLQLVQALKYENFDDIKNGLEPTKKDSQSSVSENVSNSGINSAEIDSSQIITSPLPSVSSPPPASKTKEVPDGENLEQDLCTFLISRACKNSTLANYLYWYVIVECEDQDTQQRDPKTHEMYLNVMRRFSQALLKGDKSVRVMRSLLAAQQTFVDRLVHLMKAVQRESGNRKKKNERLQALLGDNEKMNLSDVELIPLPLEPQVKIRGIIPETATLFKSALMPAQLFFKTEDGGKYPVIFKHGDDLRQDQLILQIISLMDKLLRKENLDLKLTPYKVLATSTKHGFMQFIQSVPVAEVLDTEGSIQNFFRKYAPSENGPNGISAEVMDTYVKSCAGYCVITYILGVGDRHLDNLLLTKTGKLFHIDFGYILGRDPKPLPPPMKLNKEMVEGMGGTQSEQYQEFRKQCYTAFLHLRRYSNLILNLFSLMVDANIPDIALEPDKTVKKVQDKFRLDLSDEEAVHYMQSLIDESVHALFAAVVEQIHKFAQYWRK
Phosphatidylinositol 4,5-bisphosphate 3-kinase catalytic subunit alpha isoform, sequence (P42336 whole entry, canonical isoform): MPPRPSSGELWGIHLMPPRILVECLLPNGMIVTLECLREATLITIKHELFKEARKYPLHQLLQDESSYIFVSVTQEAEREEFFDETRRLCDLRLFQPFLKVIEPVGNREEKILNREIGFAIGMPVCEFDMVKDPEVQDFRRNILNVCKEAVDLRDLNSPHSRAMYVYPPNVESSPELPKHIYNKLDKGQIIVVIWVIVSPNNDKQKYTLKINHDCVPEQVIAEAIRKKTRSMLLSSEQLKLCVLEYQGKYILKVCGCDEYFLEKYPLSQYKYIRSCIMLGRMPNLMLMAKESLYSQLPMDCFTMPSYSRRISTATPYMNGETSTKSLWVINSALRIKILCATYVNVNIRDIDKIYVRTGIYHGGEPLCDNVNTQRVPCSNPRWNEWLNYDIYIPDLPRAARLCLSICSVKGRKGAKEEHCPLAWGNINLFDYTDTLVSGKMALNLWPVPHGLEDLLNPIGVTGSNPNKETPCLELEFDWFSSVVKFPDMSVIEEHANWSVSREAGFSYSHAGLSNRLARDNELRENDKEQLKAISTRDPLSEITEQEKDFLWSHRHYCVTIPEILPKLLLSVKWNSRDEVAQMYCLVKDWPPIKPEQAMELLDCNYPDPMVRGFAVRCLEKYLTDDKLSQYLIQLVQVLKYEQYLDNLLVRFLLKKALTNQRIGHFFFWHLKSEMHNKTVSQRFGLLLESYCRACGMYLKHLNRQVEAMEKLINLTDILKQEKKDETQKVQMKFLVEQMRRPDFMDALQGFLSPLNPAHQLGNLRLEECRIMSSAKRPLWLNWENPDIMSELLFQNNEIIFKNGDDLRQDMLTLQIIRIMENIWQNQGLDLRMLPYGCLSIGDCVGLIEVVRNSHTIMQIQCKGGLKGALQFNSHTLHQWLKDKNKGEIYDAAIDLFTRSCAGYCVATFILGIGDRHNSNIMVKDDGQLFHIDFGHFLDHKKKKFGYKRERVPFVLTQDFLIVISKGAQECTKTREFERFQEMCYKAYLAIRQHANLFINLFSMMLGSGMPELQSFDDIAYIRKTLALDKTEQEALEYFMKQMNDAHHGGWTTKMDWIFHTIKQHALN
Phosphatidylinositol 4,5-bisphosphate 3-kinase catalytic subunit beta isoform, sequence (P42338 whole entry, canonical isoform): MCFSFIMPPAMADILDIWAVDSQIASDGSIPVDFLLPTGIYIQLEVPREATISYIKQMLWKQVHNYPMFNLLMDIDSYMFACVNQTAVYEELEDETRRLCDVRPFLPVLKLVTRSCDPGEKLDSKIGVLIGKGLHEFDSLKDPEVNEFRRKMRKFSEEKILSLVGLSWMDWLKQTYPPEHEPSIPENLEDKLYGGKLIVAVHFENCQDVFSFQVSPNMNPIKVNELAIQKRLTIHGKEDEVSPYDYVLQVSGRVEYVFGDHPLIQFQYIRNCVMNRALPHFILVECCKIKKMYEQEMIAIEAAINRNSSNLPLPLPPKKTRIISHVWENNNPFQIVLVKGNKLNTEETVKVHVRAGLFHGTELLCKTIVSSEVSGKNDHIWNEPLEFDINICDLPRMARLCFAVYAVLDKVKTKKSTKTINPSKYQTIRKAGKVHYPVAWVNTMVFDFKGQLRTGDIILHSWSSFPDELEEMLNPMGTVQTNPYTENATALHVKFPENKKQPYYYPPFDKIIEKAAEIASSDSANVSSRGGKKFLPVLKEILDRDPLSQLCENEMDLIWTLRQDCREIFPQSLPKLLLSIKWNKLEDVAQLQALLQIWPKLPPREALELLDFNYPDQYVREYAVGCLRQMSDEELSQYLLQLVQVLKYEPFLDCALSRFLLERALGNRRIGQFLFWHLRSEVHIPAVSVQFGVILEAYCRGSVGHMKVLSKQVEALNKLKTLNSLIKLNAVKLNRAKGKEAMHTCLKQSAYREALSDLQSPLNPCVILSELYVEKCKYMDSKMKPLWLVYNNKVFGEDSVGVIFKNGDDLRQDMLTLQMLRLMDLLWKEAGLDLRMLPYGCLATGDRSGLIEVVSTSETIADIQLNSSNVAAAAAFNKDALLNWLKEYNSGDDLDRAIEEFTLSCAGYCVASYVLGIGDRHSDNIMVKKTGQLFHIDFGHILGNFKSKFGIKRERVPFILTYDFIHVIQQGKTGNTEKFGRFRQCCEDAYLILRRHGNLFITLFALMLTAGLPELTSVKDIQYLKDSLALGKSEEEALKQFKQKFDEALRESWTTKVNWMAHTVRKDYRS
Phosphatidylinositol 4,5-bisphosphate 3-kinase catalytic subunit gamma isoform, sequence (P48736 whole entry, canonical isoform): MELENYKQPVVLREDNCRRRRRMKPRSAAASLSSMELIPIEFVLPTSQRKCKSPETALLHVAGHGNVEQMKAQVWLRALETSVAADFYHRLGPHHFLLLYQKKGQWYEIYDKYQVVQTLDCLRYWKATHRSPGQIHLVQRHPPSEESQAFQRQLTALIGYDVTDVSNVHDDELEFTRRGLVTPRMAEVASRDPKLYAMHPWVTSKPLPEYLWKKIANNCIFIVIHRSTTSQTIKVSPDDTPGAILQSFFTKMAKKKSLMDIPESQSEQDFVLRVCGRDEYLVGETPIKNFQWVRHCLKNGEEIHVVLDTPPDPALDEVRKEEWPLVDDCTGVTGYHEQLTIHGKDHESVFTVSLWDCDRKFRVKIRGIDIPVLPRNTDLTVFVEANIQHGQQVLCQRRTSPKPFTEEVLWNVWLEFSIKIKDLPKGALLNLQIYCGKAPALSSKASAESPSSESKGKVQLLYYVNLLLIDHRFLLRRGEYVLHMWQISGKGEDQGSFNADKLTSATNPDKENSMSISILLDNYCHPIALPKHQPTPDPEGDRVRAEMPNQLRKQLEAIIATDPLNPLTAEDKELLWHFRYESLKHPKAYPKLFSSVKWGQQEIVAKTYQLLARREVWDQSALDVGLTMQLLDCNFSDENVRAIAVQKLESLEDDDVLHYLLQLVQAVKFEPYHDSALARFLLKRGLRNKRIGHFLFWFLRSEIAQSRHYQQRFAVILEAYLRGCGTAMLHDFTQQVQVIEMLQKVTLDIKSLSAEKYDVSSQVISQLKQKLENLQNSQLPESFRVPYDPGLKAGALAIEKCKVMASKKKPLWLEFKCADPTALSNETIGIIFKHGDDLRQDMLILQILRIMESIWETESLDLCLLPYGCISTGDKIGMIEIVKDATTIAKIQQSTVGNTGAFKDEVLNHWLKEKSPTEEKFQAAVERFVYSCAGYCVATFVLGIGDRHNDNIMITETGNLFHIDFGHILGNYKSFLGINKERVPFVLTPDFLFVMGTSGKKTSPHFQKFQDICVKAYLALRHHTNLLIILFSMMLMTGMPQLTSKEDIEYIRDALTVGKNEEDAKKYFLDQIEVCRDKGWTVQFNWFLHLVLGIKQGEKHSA
Phosphatidylinositol 4-kinase beta, sequence (Q9UBF8 whole entry): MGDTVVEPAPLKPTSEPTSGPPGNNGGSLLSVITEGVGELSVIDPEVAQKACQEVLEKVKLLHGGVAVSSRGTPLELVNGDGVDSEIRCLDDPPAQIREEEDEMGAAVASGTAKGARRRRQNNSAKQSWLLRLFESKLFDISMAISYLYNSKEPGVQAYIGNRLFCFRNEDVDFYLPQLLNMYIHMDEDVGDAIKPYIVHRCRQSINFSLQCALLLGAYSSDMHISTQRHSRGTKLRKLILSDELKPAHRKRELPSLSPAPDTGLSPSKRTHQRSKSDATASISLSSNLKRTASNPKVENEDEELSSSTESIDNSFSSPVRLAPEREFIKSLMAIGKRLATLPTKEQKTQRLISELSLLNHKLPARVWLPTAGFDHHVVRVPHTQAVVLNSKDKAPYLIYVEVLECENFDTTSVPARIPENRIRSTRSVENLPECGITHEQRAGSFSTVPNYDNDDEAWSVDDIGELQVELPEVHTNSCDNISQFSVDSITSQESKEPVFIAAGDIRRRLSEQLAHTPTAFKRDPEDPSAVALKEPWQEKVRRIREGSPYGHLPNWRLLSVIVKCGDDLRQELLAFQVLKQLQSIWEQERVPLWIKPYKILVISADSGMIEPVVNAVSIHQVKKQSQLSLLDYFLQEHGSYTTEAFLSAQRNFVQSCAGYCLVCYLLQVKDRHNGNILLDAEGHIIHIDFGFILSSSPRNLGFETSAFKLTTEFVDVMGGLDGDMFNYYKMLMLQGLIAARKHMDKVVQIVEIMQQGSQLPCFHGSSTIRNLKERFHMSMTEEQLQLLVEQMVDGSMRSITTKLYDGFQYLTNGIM

SMILES: CNc1ncc(-c2ccnc(Nc3ccncc3)n2)c(CC2CC2)n1
- pIC50 [1]: 5.54
- pIC50 [2]: 5.72
- CLint scaled [3]: 86.7 mL/min/kg
- pIC50 [4]: 7.85
- pIC50 [5]: < 5.04
- pIC50 [6]: 5.17

SMILES: Nc1ncc(-c2ccnc(Nc3ccncc3)n2)c(CC2CC2)n1
- CLint scaled [3]: 72.8 mL/min/kg
- inhibition [7]: Active
- inhibition [8]: Active
- inhibition [9]: Active
- inhibition [10]: Active
- inhibition [11]: Active

SMILES: c1ccc(CNc2ncc(-c3ccnc(Nc4ccncc4)n3)c(CC3CC3)n2)cc1
- pIC50 [1]: 5.43
- CLint scaled [3]: 74.8 mL/min/kg

SMILES: CNc1ncc(-c2ccnc(NCCCO)n2)c(CC2CC2)n1
- pIC50 [12]: 5.20

SMILES: CNc1ncc(-c2ccnc(NC3CCCCC3)n2)c(CC2CC2)n1
- pIC50 [12]: 5.47

SMILES: CNc1ncc(-c2ccnc(Nc3cnc4ccccc4c3)n2)c(CC2CC2)n1
- pIC50 [12]: 6.89

SMILES: COc1ncc(-c2ccnc(Nc3ccncc3)n2)c(CC2CC2)n1
- pIC50 [1]: 5.07
- CLint scaled [3]: 84.7 mL/min/kg

SMILES: CNc1ncc(-c2ccnc(N[C@H]3CC[C@H](O)CC3)n2)c(CC2CC2)n1
- pIC50 [1]: 5.15
- pIC50 [2]: 5.07
- pIC50 [13]: 5.42
- CLint scaled [3]: 82.6 mL/min/kg
- pIC50 [5]: < 5.04
- pIC50 [6]: 5.21

SMILES: CNc1ncc(-c2ccnc(N[C@H]3CC[C@H](N)CC3)n2)c(CC2CC2)n1
- pIC50 [12]: 6.39

SMILES: CNc1ncc(-c2ccnc(Nc3ccccc3)n2)c(CC2CC2)n1
- pIC50 [12]: 6.54

SMILES: CC(C)(O)CNc1ncc(-c2ccnc(Nc3ccncc3)n2)c(CC2CC2)n1
- pIC50 [1]: 6.09
- CL/F [14]: 30 mL/min/kg
- Vd [15]: 1.5 L/kg
- Tmax [16]: 42 min
- inhibition [17]: tde
- CLint scaled [3]: 63.2 mL/min/kg
- pIC50 [4]: 7.60
- inhibition [7]: Active
- Ratio IC50 [18]: 40
- AUC(0-inf) [19]: 6.73 µM·h
- bioavailability [20]: 47%
- inhibition [21]: Active
- Ratio IC50 [22]: > 100
- Cmax [23]: 2990 nM
- inhibition [24]: Active
- inhibition [8]: Active
- half-life [25]: 72 min
- inhibition [9]: Active
- inhibition [10]: Active
- Activity [26]: inactive
- Ratio IC50 [27]: > 100
- CL [28]: 33%
- Ratio IC50 [29]: > 100
- clearance [30]: 30 mL/min/kg
- Ratio IC50 [31]: 10
- AUC(0-inf) [32]: 2.85 µM·h
- inhibition [11]: Active

SMILES: c1cc(Nc2nccc(-c3cncnc3CC3CC3)n2)ccn1
- pIC50 [1]: < 5.04
- CLint scaled [3]: 69.9 mL/min/kg
- pIC50 [4]: 6.48
- pIC50 [12]: 6.68

SMILES: c1cc(Nc2nccc(-c3cnc(NC4CCOCC4)nc3CC3CC3)n2)ccn1
- pIC50 [1]: 5.38
- CLint scaled [3]: 65.8 mL/min/kg
- pIC50 [4]: 6.57
- pIC50 [12]: 6.62

SMILES: CC(C)(C)CNc1ncc(-c2ccnc(Nc3ccncc3)n2)c(CC2CC2)n1
- pIC50 [1]: 6.30
- CLint scaled [3]: 67 mL/min/kg

SMILES: CC(C)(C)Nc1ncc(-c2ccnc(Nc3ccncc3)n2)c(CC2CC2)n1
- pIC50 [1]: 6.13
- CLint scaled [3]: 85.5 mL/min/kg
